Reference: ChEMBL document CHEMBL1146247, “Identification and characterization of 3-substituted pyrazolyl esters as alternate substrates for cathepsin B: the confounding effects of DTT and cysteine in biological assays” (Bioorg Med Chem Lett, 2007)

Legend:
Cathepsin B [1] = molecular target: T1, Cathepsin B (Homo sapiens, UniProt P07858); assay: Inhibition of human liver cathepsin B
Outline: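 Enzyme activated 15 min in assay buffer (100 mM Na/K phosphate pH 6.8, 1 mM EDTA, 2 mM DTT), then incubated 1 h at room temperature with 15 µM Z-Arg-Arg-AMC and compound. Compound given as 16 2-fold dilutions, 50 µM to 1.5 nM. AMC fluorescence read at ex 355/em 460 nm. Triplicate plates gave three independent IC50 values.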

Cathepsin B [2] = molecular target: T1, Cathepsin B; assay: Inhibition of human liver cathepsin B pre-incubated for 2 hrs in assay buffer with DTT
Outline: (§1)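 Compound held 2, 17 or 24 h in assay buffer (phosphate pH 6.8, with DTT) before testing. It was then incubated with 0.1 nM cathepsin B in 100 mM buffer with 2 mM DTT, 1 mM EDTA and 15 µM Z-Arg-Arg-AMC for 1 h at room temperature. Read-out was AMC fluorescence (ex 355/em 460). IC50 came from 16 2-fold dilutions.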

Cathepsin B [3] = molecular target: T1, Cathepsin B; assay: Inhibition of human liver cathepsin B pre-incubated for 24 hrs in buffer without DTT
Outline: (§2)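 Compound held 2, 17 or 24 h in phosphate assay buffer pH 6.8 lacking DTT before testing. It was then run in the standard assay: 0.1 nM activated cathepsin B, 15 µM Z-Arg-Arg-AMC, 1 h at room temperature. Read-out was AMC fluorescence at 355/460 nm. IC50 came from a 16-point 2-fold dilution curve.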

Cathepsin B [4] = molecular target: T1, Cathepsin B; assay: Inhibition of human liver cathepsin B pre-incubated for 17 hrs in buffer without DTT; outline: as §2
Cathepsin B [5] = molecular target: T1, Cathepsin B; assay: Inhibition of human liver cathepsin B pre-incubated for 24 hrs in non-buffer solution without DTT
Outline: (§3)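 Compound held 2, 17 or 24 h in non-buffered solution without DTT before testing. It was then assayed against 0.1 nM activated cathepsin B with 15 µM Z-Arg-Arg-AMC for 1 h at room temperature. Read-out was AMC fluorescence at ex 355/em 460 nm. IC50 came from 16 2-fold dilutions.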

[6] = Stability of compound in presence of cathepsin B after 15 mins; assay type: ADME; conditions: read-out: Stability
Outline: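 Stoichiometric incubation of ester (10 μM, 1 equiv) with activated cathepsin B (20 μM, 2 equiv) under standard assay conditions (100 mM sodium-potassium phosphate pH 6.8, 1 mM EDTA, 2 mM DTT); parallel run without enzyme. After 15 min, remaining parent and conversion to pyrazolone by-product measured by LC–MS, 6.5 min run.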

Cathepsin B [7] = molecular target: T1, Cathepsin B; assay: Inhibition of human liver cathepsin B pre-incubated for 2 hrs in non-buffer solution without DTT; outline: as §3
Cathepsin B [8] = molecular target: T1, Cathepsin B; assay: Inhibition of human liver cathepsin B pre-incubated for 2 hrs in buffer without DTT; outline: as §2
Cathepsin B [9] = molecular target: T1, Cathepsin B; assay: Inhibition of human liver cathepsin B pre-incubated for 17 hrs in non-buffer solution without DTT; outline: as §3
Cathepsin B [10] = molecular target: T1, Cathepsin B; assay: Inhibition of human liver cathepsin B pre-incubated for 17 hrs in assay buffer with DTT; outline: as §1
Cathepsin B [11] = molecular target: T1, Cathepsin B; assay: Inhibition of human liver cathepsin B pre-incubated for 24 hrs in assay buffer with DTT; outline: as §1

## COc1ccc(S(=O)(=O)n2nc(OC(=O)c3cccs3)cc2N)cc1
Cathepsin B [1]
  IC50: 690 nM

## Cc1ccc(S(=O)(=O)n2nc(OC(=O)c3cccs3)cc2N)cc1
Cathepsin B [1]
  IC50: 1990 nM

## Nc1cc(OC(=O)c2ccco2)nn1S(=O)(=O)c1ccc(F)cc1
Cathepsin B [1]
  IC50: 1260 nM

## Cc1ccc(S(=O)(=O)n2nc(OC(=O)c3ccco3)cc2N)cc1
Cathepsin B [1]
  IC50: 1750 nM

## Nc1cc(OC(=O)c2cccs2)nn1S(=O)(=O)c1ccccc1
Cathepsin B [2]
  IC50: 9000 nM
Cathepsin B [1]
  IC50: 250 nM
Cathepsin B [3]
  IC50: 3200 nM
Cathepsin B [4]
  IC50: 700 nM
Cathepsin B [5]
  IC50: 5000 nM
[6]
  remaining at 0.25 h: 50%
Cathepsin B [7]
  IC50: 1700 nM
Cathepsin B [8]
  IC50: 1400 nM
Cathepsin B [9]
  IC50: 1800 nM
Cathepsin B [10]
  IC50: 45400 nM
Cathepsin B [11]
  IC50: > 50000 nM

## Nc1cc(OC(=O)c2cccs2)nn1S(=O)(=O)c1ccc(F)cc1
Cathepsin B [1]
  IC50: 440 nM
